ChEMBL document CHEMBL3813641, “Prediction and verification of novel peptide targets of protein tyrosine phosphatase 1B” (Bioorg Med Chem, 2016)

Key:
[1] = substrate: CC(C)C[C@@H](N)C(=O)NCC(=O)N[C@@H](CO)C(=O)N[C@@H](CCCNC(=N)N)C(=O)N[C@@H](C)C(=O)N1CCC[C@@H]1C(=O)N[C@H](Cc1ccc(O)cc1)C(=O)N1CCC[C@H]1C(=O)N[C@@H](Cc1cnc[nH]1)C(=O)N[C@H](Cc1ccccc1)C(=O)N[C@H](CS)C(=O)N[C@H](C)C(=O)O; assay: (§1) Substrate activity at recombinant human N-terminal His-tagged PTP1B (1 to 321 residues) expressed in Escherichia coli BL21(DE3) cells assessed as inorganic phosphate release after 30 mins by spectrophotometric method
How it was run: (§2)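 Synthetic phosphotyrosine peptides (N-acetylated, C-terminal amide, HPLC-purified) were incubated in vitro with purified PTP1B, and the released inorganic phosphate was detected with the EnzChek phosphate assay kit.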

[2] = substrate: CC(C)[C@H](NC(=O)[C@H](CC(=O)O)NC(=O)[C@H](CCC(=O)O)NC(=O)[C@H](CC(N)=O)NC(=O)[C@@H](N)CC(=O)O)C(=O)N1CCC[C@@H]1C(=O)N[C@@H](Cc1ccc(O)cc1)C(=O)N[C@H](C(=O)N[C@@H](Cc1ccccc1)C(=O)N[C@@H](CCCCN)C(=O)N[C@H](C(=O)N1CCC[C@H]1C(=O)O)[C@@H](C)O)[C@@H](C)O; assay: as §1; how it was run: as §2
[3] = substrate: CC[C@H](C)[C@H](N)C(=O)N[C@@H](CCC(=O)O)C(=O)N[C@@H](CC(=O)O)C(=O)N1CCC[C@H]1C(=O)N1CCC[C@@H]1C(=O)N[C@@H](Cc1ccc(O)cc1)C(=O)N1CCC[C@@H]1C(=O)N[C@@H](Cc1ccc(O)cc1)C(=O)NCC(=O)N[C@@H](CC(N)=O)C(=O)N[C@@H](CC(=O)O)C(=O)N[C@@H](CO)C(=O)N[C@@H](CC(=O)O)C(=O)O; assay: as §1; how it was run: as §2
[4] = substrate: CC[C@H](C)[C@H](NC(=O)[C@@H]1CCCN1C(=O)[C@H](CCC(=O)O)NC(=O)[C@H](C)NC(=O)[C@H](Cc1ccc(O)cc1)NC(=O)[C@H]1CCCN1C(=O)[C@H](CC(N)=O)NC(=O)[C@H](CC(=O)O)NC(=O)[C@H](CO)NC(=O)[C@@H]1CCCN1C(=O)[C@@H](N)CC(=O)O)C(=O)N[C@@H](CC(=O)O)C(=O)O; assay: as §1; how it was run: as §2
[5] = substrate: CC[C@H](C)[C@H](NC(=O)[C@@H]1CCCN1C(=O)[C@H](CO)NC(=O)[C@H](CCCCN)NC(=O)[C@H](Cc1ccc(O)cc1)NC(=O)[C@H]1CCCN1C(=O)[C@@H](NC(=O)[C@@H]1CCCN1C(=O)[C@H](CC(N)=O)NC(=O)[C@H](CCC(=O)O)NC(=O)[C@@H](N)CCC(N)=O)[C@@H](C)CC)C(=O)N[C@@H](CC(N)=O)C(=O)O; assay: as §1; how it was run: as §2
[6] = substrate: CC[C@H](C)[C@H](NC(=O)[C@H](CC(=O)O)NC(=O)[C@H](CCC(=O)O)NC(=O)[C@H](CCC(=O)O)NC(=O)[C@@H](N)CCC(=O)O)C(=O)N1CCC[C@@H]1C(=O)N[C@@H](Cc1ccc(O)cc1)C(=O)N[C@@H](CCC(=O)O)C(=O)N[C@H](C(=O)N[C@@H](CC(C)C)C(=O)N1CCC[C@H]1C(=O)N[C@@H](CC(=O)O)C(=O)O)C(C)C; assay: as §1; how it was run: as §2
[7] = substrate: C[C@@H](O)[C@H](NC(=O)[C@@H](N)CO)C(=O)N[C@@H](CCC(=O)O)C(=O)N1CCC[C@H]1C(=O)N[C@@H](CCC(N)=O)C(=O)N1CCC[C@@H]1C(=O)N[C@@H](Cc1ccc(O)cc1)C(=O)N[C@@H](CCC(N)=O)C(=O)N1CCC[C@H]1C(=O)NCC(=O)N[C@@H](CCC(=O)O)C(=O)N[C@@H](CC(N)=O)C(=O)O; assay: as §1; how it was run: as §2
[8] = substrate: NCCCC[C@H](NC(=O)[C@H](CCCCN)NC(=O)[C@@H]1CCCN1C(=O)[C@H](Cc1ccc(O)cc1)NC(=O)[C@H]1CCCN1C(=O)[C@H](CCCCN)NC(=O)[C@H](CCCCN)NC(=O)[C@H](CCCCN)NC(=O)[C@@H](N)CCCCN)C(=O)O; assay: as §1; how it was run: as §2
[9] = substrate: NCCCC[C@H](NC(=O)[C@H](CCCCN)NC(=O)[C@@H]1CCCN1C(=O)[C@H](Cc1ccc(O)cc1)NC(=O)[C@H]1CCCN1C(=O)[C@H](CCCCN)NC(=O)[C@H](CCCCN)NC(=O)[C@H](CCCCN)NC(=O)[C@@H](N)CCCCN)C(=O)O; assay: Ratio of Kcat to Km for recombinant human N-terminal His-tagged PTP1B (1 to 321 residues) expressed in Escherichia coli BL21(DE3) cells
[10] = substrate: CC(C)[C@H](NC(=O)[C@@H](CCCCN)NC(=O)[C@@H](Cc1ccc(O)cc1)NC(=O)[C@H]1CCCN1C(=O)[C@H](Cc1ccc(O)cc1)NC(=O)[C@H]1CCCN1C(=O)[C@H](CCC(=O)O)NC(=O)[C@H](N)CCCCN)C(=O)N[C@H](CCCCN)C(=O)O; assay: Substrate activity at PTP1B (unknown origin); details: Homo sapiens; how it was run: as §2

B1: Tyrosine-protein phosphatase non-receptor type 1 (Homo sapiens), P18031 (protein)
chain: MEMEKEFEQIDKSGSWAAIYQDIRHEASDFPCRVAKLPKNKNRNRYRDVSPFDHSRIKLHQEDNDYINASLIKMEEAQRSYILTQGPLPNTCGHFWEMVWEQKSRGVVMLNRVMEKGSLKCAQYWPQKEEKEMIFEDTNLKLTLISEDIKSYYTVRQLELENLTTQETREILHFHYTTWPDFGVPESPASFLNFLFKVRESGSLSPEHGPVVVHCSAGIGRSGTFCLADTCLLLMDKRKDPSSVDIKKVLLEMRKFRMGLIQTADQLRFSYLAVIEGAKFIMGDSSVQDQWKELSHEDLEPPPEHIPPPPRPPKRILEPHNGKCREFFPNHQWVKEETQEDKDCPIKEEKGSPLNAAPYGIESMSQDTEVRSRVVGGSLRGAQAASPAKGEPSLPEKDEDHALSYWKPFLVNMCVATVLTAGAYLCYRFLFNSNT
Km [1]: > 300 µM | Km [2]: 17.1 µM | Km [3]: 20.1 µM | Km [4]: 28.5 µM | Km [5]: 21.7 µM | Km [6]: 14.7 µM | Km [7]: 29.1 µM | Km [8]: Not Active | kcat/Km [9]: Not Active | Km [10]: 12.7 µM
